The results in this text go back to ChEMBL document CHEMBL1122863, “Renin inhibitors. Syntheses of subnanomolar, competitive, transition-state analogue inhibitors containing a novel analogue of statine” (J Med Chem, 1985).

Broadly, the IC50 is the concentration needed to halve the response being measured. As usually defined, the Ki is the equilibrium dissociation constant of an inhibitor or competing ligand from its target. A lower Ki goes with a stronger hold on the target.

Test [1] deals with T1, Renin (Homo sapiens, UniProt P00797).
T1 sequence (P00797 whole entry): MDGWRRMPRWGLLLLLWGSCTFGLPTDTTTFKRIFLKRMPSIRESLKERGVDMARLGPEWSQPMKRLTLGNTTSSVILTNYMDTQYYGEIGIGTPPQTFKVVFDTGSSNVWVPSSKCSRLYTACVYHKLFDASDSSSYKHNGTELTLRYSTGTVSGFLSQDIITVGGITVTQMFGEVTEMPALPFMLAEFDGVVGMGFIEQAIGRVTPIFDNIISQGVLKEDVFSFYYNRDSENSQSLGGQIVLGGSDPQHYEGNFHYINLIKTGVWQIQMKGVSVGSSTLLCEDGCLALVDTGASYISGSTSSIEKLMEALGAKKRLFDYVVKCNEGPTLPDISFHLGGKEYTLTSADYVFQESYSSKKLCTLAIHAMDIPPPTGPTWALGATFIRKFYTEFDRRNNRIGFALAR
The test is described as follows: Inhibition of human plasma renin. Type of test: cell-free. An outline of the steps:
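Renin in reconstituted lyophilized human plasma (high- or low-renin lots), acting on endogenous angiotensinogen. Angiotensin I was measured by radioimmunoassay at pH 7.4 phosphate, 37 °C, with 8-hydroxyquinoline or PMSF as angiotensinase inhibitor. Inhibitor stocks were 1.00×10⁻³ M in methanol or acetic acid. IC50 taken from several concentrations bracketing it.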

Test [2] has as its target Renin (Canis familiaris). The test is described as follows: Inhibition of Renin.
Test [3] addresses T1, Renin. The test is described as follows: Inhibition of human kidney renin. An outline of the steps: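 Fluorometric assay with a synthetic tetradecapeptide substrate, pH 7.20 citrate/phosphate, 37 °C. Ki obtained by fitting to a competitive inhibition equation, sometimes from data pooled across two independent experiments. Reproducible within ±20%.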
Test [4] addresses Pepsin A (Sus scrofa, UniProt P00791). The test is described as follows: The compound was tested for inhibition of porcine pepsin.
Test [5] deals with T2, Rhizopuspepsin (Rhizopus microsporus var. chinensis, UniProt P06026).
T2 sequence (P06026 whole entry): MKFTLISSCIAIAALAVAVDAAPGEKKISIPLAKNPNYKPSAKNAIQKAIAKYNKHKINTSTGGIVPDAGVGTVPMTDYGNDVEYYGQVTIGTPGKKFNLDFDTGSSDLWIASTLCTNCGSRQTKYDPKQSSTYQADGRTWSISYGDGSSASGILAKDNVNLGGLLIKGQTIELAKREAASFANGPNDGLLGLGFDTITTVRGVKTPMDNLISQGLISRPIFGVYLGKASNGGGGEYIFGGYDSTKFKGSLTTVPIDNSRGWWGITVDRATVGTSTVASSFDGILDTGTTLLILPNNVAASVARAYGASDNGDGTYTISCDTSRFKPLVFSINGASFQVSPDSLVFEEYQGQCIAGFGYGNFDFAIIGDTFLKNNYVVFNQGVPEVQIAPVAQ
The test is described as follows: Inhibition of rhizopuspepsin. In a few lines:
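IC50 came from several inhibitor concentrations and was converted to Ki by the Cha equation, assuming competitive inhibition.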

For test [6], the species on record is Mus musculus. The test is described as follows: The compound was tested for inhibition of mouse submaxillary renin. It is filed as functional. In a few lines:
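Mouse submaxillary gland renin was run like the human kidney renin assay: synthetic tetradecapeptide substrate, fluorometric read-out, pH 7.20 citrate/phosphate, 37 °C. Ki came from a competitive inhibition fit.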

Residues, ends and D or L forms follow the SMILES beside them.

Sequence of Pepsin A (P00791 whole entry): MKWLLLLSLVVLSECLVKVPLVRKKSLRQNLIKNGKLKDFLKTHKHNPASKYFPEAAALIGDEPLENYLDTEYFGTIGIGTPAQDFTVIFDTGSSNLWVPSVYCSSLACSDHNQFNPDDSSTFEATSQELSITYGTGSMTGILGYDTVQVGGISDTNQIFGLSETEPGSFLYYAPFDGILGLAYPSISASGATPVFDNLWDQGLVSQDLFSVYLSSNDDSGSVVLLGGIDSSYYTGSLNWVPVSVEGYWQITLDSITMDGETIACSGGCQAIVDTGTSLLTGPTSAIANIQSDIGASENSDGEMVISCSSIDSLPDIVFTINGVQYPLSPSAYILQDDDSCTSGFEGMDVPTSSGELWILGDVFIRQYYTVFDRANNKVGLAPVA

As to `CC(C)C[C@H](NC(=O)C[C@H](O)[C@H](CC1CCCCC1)NC(=O)[C@H](Cc1c[nH]cn1)NC(=O)COc1ccccc1)C(=O)N[C@@H](Cc1ccccc1)C(N)=O`, the values for the concentration for half-maximal inhibition (IC50) in test [1] and in test [2] were 1000 nM and > 1000 nM, respectively. For the same molecule, the affinity in test [3], expressed as Ki, was 14 nM.
On the same counts, the results for `CC(C)C[C@H](NC(=O)C[C@H](O)[C@H](Cc1ccccc1)NC(=O)[C@H](Cc1c[nH]cn1)NC(=O)COc1ccccc1)C(=O)N[C@@H](Cc1ccccc1)C(N)=O` are > 1000 nM, > 1000 nM and 580 nM.
In the same order, the values of `CC(C)C[C@H](NC(=O)C[C@H](O)[C@H](CC1CCCCC1)NC(=O)[C@H](Cc1c[nH]cn1)NC(=O)[C@H](Cc1ccccc1)NC(=O)OC(C)(C)C)C(=O)N[C@@H](Cc1ccccc1)C(N)=O` (HELM PEPTIDE1{[CC(C)(C)OC(=O)[*:2]].F.H.[O=C(C[C@H](O)[C@H](CC1CCCCC1)N[*:1])[*:2]].L.F.[am]}$$$$V2.0) are 2.2 nM, 13 nM and 0.88 nM.
For the molecule `CC(C)CC(=O)N[C@@H](Cc1c[nH]cn1)C(=O)N1CCC[C@H]1C(=O)N[C@@H](Cc1ccccc1)C(=O)N[C@@H](Cc1c[nH]cn1)C(=O)N[C@@H](CC(C)C)[C@@H](O)CC(=O)N[C@@H](CC(C)C)C(=O)N[C@@H](Cc1ccccc1)C(N)=O` (HELM PEPTIDE1{[CC(C)CC(=O)[*:2]].H.P.F.H.[CC(C)C[C@H](N[*:1])[C@@H](O)CC(=O)[*:2]].L.F.[am]}$$$$V2.0), the results for the Ki in test [4], in test [5] and in test [6] were 27 nM, 200 nM and 14 nM, respectively.
On the same counts, the results for `CC(C)CC(=O)N[C@@H](Cc1c[nH]cn1)C(=O)N1CCC[C@H]1C(=O)N[C@@H](Cc1ccccc1)C(=O)N[C@@H](Cc1c[nH]cn1)C(=O)N[C@@H](CC1CCCCC1)C(O)CC(=O)N[C@@H](CC(C)C)C(=O)N[C@@H](Cc1ccccc1)C(N)=O` (some centres not stated) (HELM PEPTIDE1{[CC(C)CC(=O)[*:2]].H.P.F.H.[O=C(CC(O)[C@H](CC1CCCCC1)N[*:1])[*:2]].L.F.[am]}$$$$V2.0) are 28 nM, 230 nM and 2.1 nM.
As to `CC(C)C[C@H](NC(=O)C[C@H](O)[C@H](CC1CCCCC1)NC(=O)[C@H](Cc1c[nH]cn1)NC(=O)[C@H](Cc1ccccc1)NC(=O)OC(C)C)C(=O)N[C@@H](Cc1ccccc1)C(N)=O` (HELM PEPTIDE1{[CC(C)OC(=O)[*:2]].F.H.[O=C(C[C@H](O)[C@H](CC1CCCCC1)N[*:1])[*:2]].L.F.[am]}$$$$V2.0), the results for the IC50 in test [1] and in test [2] were 5.1 nM and 20 nM, respectively. Also, the Ki in test [3] turned out to be 1.1 nM.
As for `CCOC(=O)N[C@@H](Cc1ccccc1)C(=O)N[C@@H](Cc1c[nH]cn1)C(=O)N[C@@H](CC1CCCCC1)[C@@H](O)CC(=O)N[C@@H](CC(C)C)C(=O)N[C@@H](Cc1ccccc1)C(N)=O` (HELM PEPTIDE1{[CCOC(=O)[*:2]].F.H.[O=C(C[C@H](O)[C@H](CC1CCCCC1)N[*:1])[*:2]].L.F.[am]}$$$$V2.0), the results for the IC50 in test [1] and in test [2] were 0.76 nM and 9.5 nM, respectively. The same molecule yielded an inhibition constant Ki in test [3] of 0.52 nM.
In test [3], `CC(C)C[C@H](NC(=O)C[C@H](O)[C@H](CC(C)C)NC(=O)[C@H](Cc1c[nH]cn1)NC(=O)COc1ccccc1)C(=O)N[C@@H](Cc1ccccc1)C(N)=O` (HELM PEPTIDE1{[O=C(COc1ccccc1)[*:2]].H.[CC(C)C[C@H](N[*:1])[C@@H](O)CC(=O)[*:2]].L.F.[am]}$$$$V2.0) registered an inhibitory constant (Ki) of 4100 nM.
